Test results from ChEMBL document CHEMBL3272177, “Hypolipidemic alkoxybenzoic acids” (1976).

Key:
Set-up in all cases: scale not given: the % may be the effect or the level left
Rattus norvegicus [1] = organism: Rattus norvegicus; test: Reduction in sterol level in CFE rat […] at 0.025% of diet treated through diet for 6 days relative to control; format: functional, Serum
Summary of the method: (§1)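 Compound dissolved in methanol-chloroform (1:3 v/v), mixed into ground rat chow at 0.1, 0.05 or 0.025% (w/w), and solvent evaporated; controls received solvent-treated chow. Rats fed ad libitum with water for 6 days, then killed fed and bled. Serum sterols and triglycerides measured by autoanalyzer. Values given as percent of control, mean ± SE; significance by Student's t test.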

Rattus norvegicus [2] = organism: Rattus norvegicus; test: Reduction in sterol level in CFE rat […] in serum at 0.1% of diet treated through diet for 6 days relative to control; format: functional; summary of the method: as §1
Rattus norvegicus [3] = organism: Rattus norvegicus; test: Reduction in triglyceride level in CFE rat […] in serum at 0.1% of diet treated through diet for 6 days relative to control; format: functional; summary of the method: as §1
Rattus norvegicus [4] = organism: Rattus norvegicus; test: Reduction in triglyceride level in CFE rat […] in serum at 0.05% of diet treated through diet for 6 days relative to control; format: functional; summary of the method: as §1
Rattus norvegicus [5] = organism: Rattus norvegicus; test: Reduction in triglyceride level in CFE rat […] at 0.025% of diet treated through diet for 6 days relative to control; format: functional, Serum; summary of the method: as §1
Rattus norvegicus [6] = organism: Rattus norvegicus; test: Reduction in sterol level in CFE rat […] in serum at 0.05% of diet treated through diet for 6 days relative to control; format: functional; summary of the method: as §1

SMILES	Activity (Rattus norvegicus [1]) [%]	Activity (Rattus norvegicus [2]) [%]	Activity (Rattus norvegicus [3]) [%]	Activity (Rattus norvegicus [4]) [%]	Activity (Rattus norvegicus [5]) [%]	Activity (Rattus norvegicus [6]) [%]
CCCCNCCCCCCCCCCCOc1ccc(C(=O)O)cc1	98	100	100	103	119	104
O=C(O)CCCCCCCCCCOc1ccc(C(=O)O)cc1	96	94	100	135	118	100
CCCCNC(=O)CCCCCCCCCCOc1ccc(C(=O)O)cc1	99	88	85	87	93	96
CC(C)CCCC(C)CCCC(C)CCCC(C)CCOc1ccc(C(=O)O)cc1 (stereo unspecified)	87	71	72	104	110	84
O=C(O)c1ccc(OCC2CCCCCCCCCCC2)cc1	104	101	160	130	123	105
CCCCCCCCCCCCCCC(C)Oc1ccc(C(=O)O)cc1 (stereo unspecified)	90	84	70	72	92	85
CCCCCCCCCCCCCC(CC)Oc1ccc(C(=O)O)cc1 (stereo unspecified)	82	85	75	78	83	86
CCCCCCCCCCCCC(CCC)Oc1ccc(C(=O)O)cc1 (stereo unspecified)	78	74	53	62	70	76
O=C(O)c1ccc(OC2C3CC4CC(C3)CC2C4)cc1 (stereo unspecified)	88	96	88	82	79	92
CCCCCCCCCCCC(C)(C)Oc1ccc(C(=O)O)cc1	90	83	63	80	74	88
CCCCCCCCCCCCC(C)(C)Oc1ccc(C(=O)O)cc1	100	97	87	79	77	90
CCCCCCCCCCCCCC(C)(C)Oc1ccc(C(=O)O)cc1	92	100	83	105	127	120
CCCCCCCCCCCCCCCC(C)(C)Oc1ccc(C(=O)O)cc1	101	96	100	111	103	112
O=C(O)c1ccc(OC23CC4CC(CC(C4)C2)C3)cc1	90	88	85	89	85	87
CCCCCCCCC/C=C/CCCOc1ccc(C(=O)O)cc1	87	77	87	89	89	73
CCCCCCCCCC/C=C/CCCOc1ccc(C(=O)O)cc1	92	79	92	76	72	92
CCCCCCCCCCC/C=C/CCCOc1ccc(C(=O)O)cc1	75	69	59	76	76	67
CCCCCCCCCCCCC/C=C\COc1ccc(C(=O)O)cc1	95	90	60	79	88	87
CCCCCCCCCCCCC/C=C/COc1ccc(C(=O)O)cc1	106	81	46	57	45	85
CCCCCCCCCCCCCC#CCOc1ccc(C(=O)O)cc1	98	82	75	65	96	88
C=CCCCCCCCC/C=C/CCCOc1ccc(C(=O)O)cc1	92	74	83	96	83	87
